Source: ChEMBL document CHEMBL4229550, “An antimycobacterial pleuromutilin analogue effective against dormant bacilli” (Bioorg Med Chem, 2018)
Values after ≈ are worked out from the molar mass of the structure shown. Active and inactive are the calls of the source. The rule behind the calls is not given here.

Tests used:
[1] = tested on: Vero; assay: Cytotoxicity against African green monkey Vero cells assessed as reduction in cell viability after 72 hrs by MTT assay; format: cell-based; conditions: Chlorocebus sabaeus
Summary of the method: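 Vero cells were grown in complete EMEM with 10% FBS and exposed for 72 h to 0.78–200 µg/mL. The medium was then swapped for phenol-red-free EMEM and MTT was added. Formazan absorbance was read at 570 nm to give IC50.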

[2] = tested on: Mycobacterium tuberculosis; assay: Bactericidal activity against replicating Mycobacterium tuberculosis H37Rv incubated for 15 days under aerobic condition by MABA; format: functional; conditions: 360 h
Summary of the method: (§1)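 Mtb H37Rv grown in 7H9/OADC at 37 °C with shaking to OD600 0.5. The 0.5-OD culture is exposed aerobically to serial dilutions for 15 days at 37 °C. Resazurin (0.02% stock) is then added for 4 h at 37 °C with shaking.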

[3] = tested on: Mycolicibacterium smegmatis; assay: Antibacterial activity against Mycobacterium smegmatis ATCC 607 incubated for 48 hrs under aerobic condition by MABA; format: functional; conditions: ATCC 607, 48 h, read-out: MIC100
Summary of the method: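 Mid-log culture at OD 0.5 was incubated with serial dilutions aerobically at 37 °C for 48 h. Resazurin was then added from a 0.08% stock for 1 h. MIC100 was the lowest concentration that stayed blue; absorbance was also read at 570/600 nm.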

[4] = tested on: Mycolicibacterium smegmatis; assay: Bactericidal activity against Mycobacterium smegmatis ATCC 607 incubated for 48 hrs under aerobic condition by MABA; format: functional; conditions: ATCC 607, 48 h
[5] = tested on: Staphylococcus aureus; assay: Bactericidal activity against Staphylococcus aureus incubated for 24 hrs under aerobic condition by MABA; format: functional
[6] = tested on: Staphylococcus aureus; assay: Antibacterial activity against Staphylococcus aureus ATCC 25923 incubated for 24 hrs under aerobic condition by MABA; format: functional; conditions: ATCC 25923, 24 h, read-out: MIC100
Summary of the method: (§2)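 Mid-log cultures at OD 0.5 were exposed to serial dilutions under aerobic conditions at 37 °C for 24 h. Resazurin was then added from a 0.08% stock for 1 h. MIC100 was the lowest concentration where the dye stayed blue (pink means growth). Absorbance was also read at 570 and 600 nm.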

[7] = tested on: Staphylococcus aureus; assay: Bactericidal activity against Staphylococcus aureus ATCC 25923 incubated for 24 hrs under aerobic condition by MABA; format: functional; conditions: ATCC 25923, 24 h
[8] = tested on: Staphylococcus aureus; assay: Bactericidal activity against Staphylococcus aureus BAA 2094 incubated for 24 hrs under aerobic condition by MABA; format: functional; conditions: BAA 2094, 24 h
[9] = tested on: Staphylococcus aureus; assay: Antibacterial activity against Staphylococcus aureus BAA 1683 incubated for 24 hrs under aerobic condition by MABA; format: functional; conditions: BAA 1683, 24 h, read-out: MIC100; summary of the method: as §2
[10] = tested on: Staphylococcus aureus; assay: Bactericidal activity against Staphylococcus aureus BAA 1683 incubated for 24 hrs under aerobic condition by MABA; format: functional; conditions: BAA 1683, 24 h
[11] = tested on: Staphylococcus aureus; assay: Antibacterial activity against Staphylococcus aureus BAA 44 incubated for 24 hrs under aerobic condition by MABA; format: functional; conditions: BAA 44, 24 h, read-out: MIC100; summary of the method: as §2
[12] = tested on: Staphylococcus aureus; assay: Bactericidal activity against Staphylococcus aureus BAA 44 incubated for 24 hrs under aerobic condition by MABA; format: functional; conditions: BAA 44, 24 h
[13] = tested on: Enterococcus faecalis; assay: Antibacterial activity against Enterococcus faecalis ATCC 349 incubated for 24 hrs under aerobic condition by MABA; format: functional; conditions: ATCC 349, 24 h, read-out: MIC100; summary of the method: as §2
[14] = tested on: Enterococcus faecalis; assay: Bactericidal activity against Enterococcus faecalis ATCC 349 incubated for 24 hrs under aerobic condition by MABA; format: functional; conditions: ATCC 349, 24 h
[15] = tested on: Enterococcus faecalis; assay: Antibacterial activity against Enterococcus faecalis ATCC 19433 incubated for 24 hrs under aerobic condition by MABA; format: functional; conditions: ATCC 19433, 24 h, read-out: MIC100; summary of the method: as §2
[16] = tested on: Enterococcus faecalis; assay: Bactericidal activity against Enterococcus faecalis ATCC 19433 incubated for 24 hrs under aerobic condition by MABA; format: functional; conditions: ATCC 19433, 24 h
[17] = tested on: Clostridioides difficile; assay: Bactericidal activity against Clostridium difficile ATCC 700057 incubated for 24 hrs […] by MABA; format: functional; conditions: ATCC 700057, 24 h
[18] = tested on: Streptococcus pneumoniae; assay: Antibacterial activity against Streptococcus pneumoniae ATCC 6301 incubated for 24 hrs under aerobic condition by MABA; format: functional; conditions: ATCC 6301, 24 h, read-out: MIC100; summary of the method: as §2
[19] = tested on: Streptococcus pneumoniae; assay: Bactericidal activity against Streptococcus pneumoniae ATCC 6301 incubated for 24 hrs under aerobic condition by MABA; format: functional; conditions: ATCC 6301, 24 h
[20] = tested on: Klebsiella pneumoniae; assay: Antibacterial activity against Klebsiella pneumoniae ATCC 12019 incubated for 24 hrs under aerobic condition by MABA; format: functional; conditions: ATCC 12019, 24 h, read-out: MIC100; summary of the method: as §2
[21] = tested on: Klebsiella pneumoniae; assay: Bactericidal activity against Klebsiella pneumoniae ATCC 12019 incubated for 24 hrs under aerobic condition by MABA; format: functional; conditions: ATCC 12019, 24 h
[22] = tested on: Acinetobacter baumannii; assay: Antibacterial activity against Acinetobacter baumannii ATCC 19606 incubated for 24 hrs under aerobic condition by MABA; format: functional; conditions: ATCC 19606 = CIP 70.34 = JCM 6841, 24 h, read-out: MIC100; summary of the method: as §2
[23] = tested on: Acinetobacter baumannii; assay: Bactericidal activity against Acinetobacter baumannii ATCC 19606 incubated for 24 hrs under aerobic condition by MABA; format: functional; conditions: ATCC 19606 = CIP 70.34 = JCM 6841, 24 h
[24] = tested on: Escherichia coli; assay: Antibacterial activity against Escherichia coli ATCC 10798 incubated for 24 hrs under aerobic condition by MABA; format: functional; conditions: ATCC 10798, 24 h, read-out: MIC100; summary of the method: as §2
[25] = tested on: Escherichia coli; assay: Bactericidal activity against Escherichia coli ATCC 10798 incubated for 24 hrs under aerobic condition by MABA; format: functional; conditions: ATCC 10798, 24 h
[26] = tested on: Streptococcus salivarius; assay: Bactericidal activity against Streptococcus salivarius ATCC 6301 incubated for 24 hrs under aerobic condition by MABA; format: functional; conditions: ATCC 6301, 24 h
[27] = tested on: Bacillus subtilis; assay: Antibacterial activity against Bacillus subtilis ATCC 6051 incubated for 24 hrs under aerobic condition by MABA; format: functional; conditions: ATCC 6051, 24 h, read-out: MIC100; summary of the method: as §2
[28] = tested on: Bacillus subtilis; assay: Bactericidal activity against Bacillus subtilis ATCC 6051 incubated for 24 hrs under aerobic condition by MABA; format: functional; conditions: ATCC 6051, 24 h
[29] = tested on: Mycobacterium tuberculosis; assay: Bactericidal activity against non-replicating Mycobacterium tuberculosis CDC1551 expressing tdTomato infected in mouse J774A.1 cells at 2 times MIC after 48 hrs by UV-Visible spectroscopic method; format: functional, organism-based
Summary of the method: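 J774A.1 macrophages are seeded at […] cells/well in DMEM and incubated overnight at 37 °C. They are infected with saline-washed Mtb CDC1551-tdTomato (10^6 bacteria, MOI ≈10), and extracellular bacteria are washed off with PBS. Treatment is at 2×MIC, with fluorescence emission read at 581 nm at 24, 48, 72 and 96 h. Survivors are confirmed by serial dilution and plating on 7H11.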

[30] = Apparent permeability from basolateral to apical side in human Caco2 cells at 10 uM after 2 hrs by LC-MS/MS analysis; format: ADME, cell-based; conditions: caco-2, 2 h
[31] = tested on: Mycobacterium tuberculosis; assay: Antibacterial activity against replicating Mycobacterium tuberculosis H37Rv incubated for 15 days under aerobic condition by MABA; format: functional; conditions: 360 h, read-out: MIC100; summary of the method: as §1
[32] = tested on: Erythrocyte; assay: Hemolytic activity in sheep erythrocytes after 2 hrs; format: ADME, cell-based; conditions: Ovis aries
Summary of the method: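 Washed heparinized sheep erythrocytes at 3% in buffer pH 7.4 were treated with 2–200 µg/mL for 2 h at 37 °C with gentle shaking. Triton X-100 (0.01–1%) was the positive control and PEG:H2O diluent the negative control. Released hemoglobin was read at OD540 and % hemolysis calculated against both controls.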

[33] = tested on: Mycobacterium tuberculosis; assay: Antibacterial activity against Mycobacterium tuberculosis; format: functional; conditions: read-out: MIC100; summary of the method: as §1
[34] = Selectivity index, ratio of IC50 for African green monkey Vero cells to MIC100 for replicating Mycobacterium tuberculosis H37Rv by MABA; format: toxicity; conditions: read-out: Selectivity Index
Summary of the method: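 Vero cells are cultured in EMEM with 10% FBS and exposed for 72 h to 0.78–200 µg/mL. Medium is switched to phenol-red-free EMEM, MTT is added, and formazan is read at 570 nm to give IC50. The selectivity index is Vero IC50 divided by the MABA MIC.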

[35] = tested on: Escherichia coli; assay: Inhibition of protein translation/transcription in Escherichia coli S30 cell extract at 0.1 ug/ml using circular DNA with pBESTluc after 60 mins by luciferase reporter gene assay; format: functional
Summary of the method: (§3)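 Coupled transcription/translation used E. coli S30 extract, amino acid mix and premix, with the pBESTluc template carrying firefly luciferase under the tac promoter. Compounds were added in DMSO and reactions were started with DNA. Incubation was 60 min at 37 °C, stopped on ice, and luciferase was read after adding assay substrate.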

[36] = tested on: Escherichia coli; assay: Inhibition of protein translation/transcription in Escherichia coli S30 cell extract at 0.5 ug/ml using circular DNA with pBESTluc after 60 mins by luciferase reporter gene assay; format: functional; summary of the method: as §3

Structure (SMILES): CO[C@H]1/C=C/O[C@@]2(C)Oc3c(C)c(O)c4c(O)c(c(/C=N/N5CCN(C)CC5)c(O)c4c3C2=O)NC(=O)/C(C)=C\C=C\[C@H](C)[C@H](O)[C@@H](C)[C@@H](O)[C@@H](C)[C@H](OC(C)=O)[C@@H]1C [RIFAMPIN]
- IC50 [1]: > 200 µg/mL
- MBC [2]: 0.01 µg/mL (≈ 0.0122 µM)
- MIC [3]: > 25 µg/mL
- MBC [4]: > 25 µg/mL
- MBC [5]: 0.4 µg/mL (≈ 0.486 µM)
- MIC [6]: > 25 µg/mL
- MBC [7]: > 25 µg/mL
- MBC [8]: 0.2 µg/mL (≈ 0.243 µM)
- MIC [9]: 0.15 µg/mL (≈ 0.182 µM)
- MBC [10]: 0.2 µg/mL (≈ 0.243 µM)
- MIC [11]: 6.25 µg/mL (≈ 7.59 µM)
- MBC [12]: 25 µg/mL (≈ 30.4 µM)
- MIC [13]: > 25 µg/mL
- MBC [14]: > 25 µg/mL
- MIC [15]: 0.78 µg/mL (≈ 0.948 µM)
- MBC [16]: 1.56 µg/mL (≈ 1.9 µM)
- MBC [17]: 0.78 µg/mL (≈ 0.948 µM)
- MIC [18]: 25 µg/mL (≈ 30.4 µM)
- MBC [19]: > 25 µg/mL
- MIC [20]: 1.56 µg/mL (≈ 1.9 µM)
- MBC [21]: 3.13 µg/mL (≈ 3.8 µM)
- MIC [22]: 2.35 µg/mL (≈ 2.86 µM)
- MBC [23]: 3.13 µg/mL (≈ 3.8 µM)
- MIC [24]: 3.13 µg/mL (≈ 3.8 µM)
- MBC [25]: 25 µg/mL (≈ 30.4 µM)
- MBC [26]: > 25 µg/mL
- MIC [27]: 0.3 µg/mL (≈ 0.365 µM)
- MBC [28]: 0.4 µg/mL (≈ 0.486 µM)
- Activity [29]: Active

Structure (SMILES): CNC(=C[N+](=O)[O-])NCCSCc1ccc(CN(C)C)o1 [RANITIDINE]
- Papp [30]: 1.14 ×10⁻⁶ cm/s

Structure (SMILES): CCCCCCCCCCCCC/C=C/C(=O)N[C@H]1[C@H](O[C@H]2O[C@H](CO)[C@@H](O)[C@H](O)[C@H]2NC(C)=O)O[C@H](CC(O)[C@H]2O[C@@H](n3ccc(=O)[nH]c3=O)[C@H](O)[C@@H]2O)[C@H](O)[C@@H]1O (some centres undefined)
- MIC [31]: 12.5 µg/mL (≈ 14.8 µM)
- IC50 [1]: 0.18 µg/mL (≈ 0.213 µM)
- IC50 [32]: 15 µM

Structure (SMILES): C=C[C@]1(C)C[C@@H](OC(=O)CSC(C)(C)CNC(=O)[C@H](N)CC(C)C)[C@]2(C)[C@H](C)CC[C@]3(CC[C@@H](O)[C@H]32)[C@@H](C)[C@@H]1O
- MIC [33]: < 6.25 µg/mL
- MIC [31]: 3.06 µg/mL (≈ 5.27 µM)
- IC50 [1]: 35 µg/mL (≈ 60.3 µM)
- selectivity ratio [34]: 11.4
- inhibition [35]: Active
- inhibition [36]: Active
